Data reported in ChEMBL document CHEMBL1123417, “New structure-activity relationships of the quinolone antibacterials using the target enzyme. The development and application of a DNA gyrase assay” (J Med Chem, 1986).
Values after ≈ are worked out from the molar mass of the structure shown.

Key:
[1] = target: DNA gyrase (Escherichia coli) (UniProt P0AES6+P0AES4)
DNA gyrase = DNA gyrase (Escherichia coli, UniProt P0AES4+P0AES6); assay: Inhibitory concentration in supercoiling inhibition Escherichia coli DNA gyrase assay; assay type: protein-complex assay; conditions: read-out: I50 (converted)
How it was run: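 Gyrase A and B subunits purified from E. coli H560, each titrated to fully supercoil relaxed Col E1 plasmid (~0.3 μg/mL). Drug in 0.1 N KOH, 40 min at 30 °C, then ATP for 10 min. SDS/proteinase K quench, 1% agarose gel, ethidium stain. Serial dilutions start at 200 μg/mL. I50 is the mean of the initial-inhibition and 100%-inhibition concentrations.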

Escherichia coli [2] = assay: Antibacterial activity against Escherichia coli (H560)
Pseudomonas aeruginosa = assay: Antibacterial activity against Pseudomonas aeruginosa (UI-18)
Staphylococcus aureus = assay: Antibacterial activity against Staphylococcus aureus (H228)
Klebsiella pneumoniae = assay: Antibacterial activity against Klebsiella pneumonia (MGH-2)
Streptococcus pneumoniae = assay: Antibacterial activity against Streptococcus pneumoniae (SV-1)
Escherichia coli [3] = assay: Antibacterial activity against Escherichia coli (vogel)

Row | Structure (SMILES) | gyrase cleavage conc [1] | IC50 (DNA gyrase) | MIC (Escherichia coli [2]) | MIC (Pseudomonas aeruginosa) | MIC (Staphylococcus aureus) | MIC (Klebsiella pneumoniae) | MIC (Streptococcus pneumoniae) | MIC (Escherichia coli [3])
1 | CCn1cc(C(=O)O)c(=O)c2cc3c(cc21)OCO3 [OXOLINIC ACID] | 10 µg/mL | 95.7 µM |  |  |  |  |  | 
2 | CCn1cc(C(=O)O)c(=O)c2cc(F)c(N3CCNCC3)nc21 [ENOXACIN] | 5 µg/mL | 87.4 µM |  |  |  |  |  | 
3 | CCn1cc(C(=O)O)c(=O)c2cnc(N3CCCC3)nc21 [PIROMIDIC ACID] | 38 µg/mL | > 347 µM |  |  |  |  |  | 
4 | CN1CCN(c2c(F)cc3c(=O)c(C(=O)O)cn(CCF)c3c2F)CC1 [FLEROXACIN] | 2.5 µg/mL | 10.3 µM |  |  |  |  |  | 
5 | CCn1cc(C(=O)O)c(=O)c2cc(F)c(-n3cccc3)cc21 [IRLOXACIN] | 2.5 µg/mL | 93.2 µM | 1.6 µg/mL (≈ 5.33 µM) | 12.5 µg/mL (≈ 41.6 µM) | 0.4 µg/mL (≈ 1.33 µM) | 1.6 µg/mL (≈ 5.33 µM) | 12.5 µg/mL (≈ 41.6 µM) | 1.6 µg/mL (≈ 5.33 µM)
6 | CCn1cc(C(=O)O)c(=O)c2cc(F)c(N3CCNCC3)c(F)c21 | 1 µg/mL | 18.7 µM | 0.1 µg/mL (≈ 0.296 µM) | 1.6 µg/mL (≈ 4.74 µM) | 3.1 µg/mL (≈ 9.19 µM) | 0.1 µg/mL (≈ 0.296 µM) | 3.1 µg/mL (≈ 9.19 µM) | 0.2 µg/mL (≈ 0.593 µM)
7 | CCn1cc(C(=O)O)c(=O)c2cc(F)c(N3CCCC3)cc21 | 5 µg/mL | 85.4 µM | 1.6 µg/mL (≈ 5.26 µM) | > 100 µg/mL | 0.8 µg/mL (≈ 2.63 µM) | > 100 µg/mL | 12.5 µg/mL (≈ 41.1 µM) | 1.6 µg/mL (≈ 5.26 µM)
8 | CCn1cc(C(=O)O)c(=O)c2ccc(-c3ccncc3)cc21 [ROSOXACIN] | 2.5 µg/mL | > 34 µM | 0.2 µg/mL (≈ 0.68 µM) | 6.3 µg/mL (≈ 21.4 µM) | 0.4 µg/mL (≈ 1.36 µM) | 0.4 µg/mL (≈ 1.36 µM) | 12.5 µg/mL (≈ 42.5 µM) | 0.2 µg/mL (≈ 0.68 µM)
9 | CCn1cc(C(=O)O)c(=O)c2cc(F)c(N3CCC(N4CCCC4)CC3)cc21 | 7.5 µg/mL |  | 0.1 µg/mL (≈ 0.258 µM) | 3.1 µg/mL (≈ 8 µM) | 3.1 µg/mL (≈ 8 µM) | 1.6 µg/mL (≈ 4.13 µM) | 12.5 µg/mL (≈ 32.3 µM) | 0.4 µg/mL (≈ 1.03 µM)
10 | CCn1cc(C(=O)O)c(=O)c2ccc(N3CCN(CC#N)CC3)cc21 | 18 µg/mL |  | 50 µg/mL (≈ 147 µM) | 100 µg/mL (≈ 294 µM) | 25 µg/mL (≈ 73.4 µM) | > 100 µg/mL | > 100 µg/mL | 50 µg/mL (≈ 147 µM)
11 | CCn1cc(C(=O)O)c(=O)c2cc(F)c(N3CCSC3)nc21 | 5 µg/mL | 201 µM | 0.4 µg/mL (≈ 1.24 µM) | 1.6 µg/mL (≈ 4.95 µM) | 0.05 µg/mL (≈ 0.155 µM) | 0.4 µg/mL (≈ 1.24 µM) | 1.6 µg/mL (≈ 4.95 µM) | 0.1 µg/mL (≈ 0.309 µM)
12 | CCn1cc(C(=O)O)c(=O)cc1C | 100 µg/mL |  | > 100 µg/mL | > 100 µg/mL | > 100 µg/mL | > 100 µg/mL | > 100 µg/mL | > 100 µg/mL
13 | CCn1cc(C(=O)O)c(=O)c2ccc(N3CCNCC3)nc21 | 75 µg/mL |  | 3.1 µg/mL (≈ 10.3 µM) | 12.5 µg/mL (≈ 41.3 µM) | 50 µg/mL (≈ 165 µM) | 12.5 µg/mL (≈ 41.3 µM) | 50 µg/mL (≈ 165 µM) | 6.3 µg/mL (≈ 20.8 µM)
14 | CCn1cc(C(=O)O)c(=O)c2cc(F)c(N3CCN(CC#N)CC3)cc21 | 10 µg/mL |  | 0.8 µg/mL (≈ 2.23 µM) | 6.3 µg/mL (≈ 17.6 µM) | 1.6 µg/mL (≈ 4.46 µM) | 0.8 µg/mL (≈ 2.23 µM) | 6.3 µg/mL (≈ 17.6 µM) | 0.4 µg/mL (≈ 1.12 µM)
15 | CCn1cc(C(=O)O)c(=O)cc1-c1ccc(OC)cc1 | 100 µg/mL |  | > 100 µg/mL | > 100 µg/mL | > 100 µg/mL | 50 µg/mL (≈ 183 µM) | > 100 µg/mL | 50 µg/mL (≈ 183 µM)

Continued, values first:

Row | gyrase cleavage conc [1] | IC50 (DNA gyrase) | MIC (Escherichia coli [2]) | MIC (Pseudomonas aeruginosa) | MIC (Staphylococcus aureus) | MIC (Klebsiella pneumoniae) | MIC (Streptococcus pneumoniae) | MIC (Escherichia coli [3]) | Structure (SMILES)
16 | 43 µg/mL | > 381 µM |  |  |  |  |  |  | CCn1nc(C(=O)O)c(=O)c2cc3c(cc21)OCO3 [CINOXACIN]
17 | 50 µg/mL | > 330 µM |  |  |  |  |  |  | CCn1cc(C(=O)O)c(=O)c2cnc(N3CCNCC3)nc21 [PIPEMIDIC ACID]
18 |  | 18.8 µM |  | 0.8 µg/mL (≈ 2.39 µM) | 1.6 µg/mL (≈ 4.79 µM) | 0.2 µg/mL (≈ 0.598 µM) | 12.5 µg/mL (≈ 37.4 µM) | 0.1 µg/mL (≈ 0.299 µM) | CNn1cc(C(=O)O)c(=O)c2cc(F)c(N3CCN(C)CC3)cc21 [AMIFLOXACIN]
19 | 10 µg/mL | 190 µM | 0.4 µg/mL (≈ 1.52 µM) | 12.5 µg/mL (≈ 47.5 µM) | 6.3 µg/mL (≈ 23.9 µM) | 0.2 µg/mL (≈ 0.76 µM) | 100 µg/mL (≈ 380 µM) | 0.4 µg/mL (≈ 1.52 µM) | COn1cc(C(=O)O)c(=O)c2cc3c(cc21)OCO3 [MILOXACIN]
20 | 25 µg/mL |  | 3.1 µg/mL (≈ 12.4 µM) | 50 µg/mL (≈ 200 µM) | 25 µg/mL (≈ 99.9 µM) | 6.3 µg/mL (≈ 25.2 µM) | > 100 µg/mL | 3.1 µg/mL (≈ 12.4 µM) | CCn1cc(C(=O)O)c(=O)c2cc(F)c(C)nc21
21 | 10 µg/mL |  | 25 µg/mL (≈ 69 µM) | 50 µg/mL (≈ 138 µM) | 12.5 µg/mL (≈ 34.5 µM) | 50 µg/mL (≈ 138 µM) | 50 µg/mL (≈ 138 µM) | 25 µg/mL (≈ 69 µM) | CCn1cc(C(=O)O)c(=O)c2cc(F)c(N3CCN(CCN)CC3)cc21
22 | 100 µg/mL |  | 50 µg/mL (≈ 138 µM) | > 100 µg/mL | 25 µg/mL (≈ 69.2 µM) | 25 µg/mL (≈ 69.2 µM) | 100 µg/mL (≈ 277 µM) | 25 µg/mL (≈ 69.2 µM) | CCn1cc(C(=O)O)c(=O)c2cc(F)c(/C=N/N3CCN(C)CC3)nc21
23 | 50 µg/mL |  | 50 µg/mL (≈ 180 µM) | > 100 µg/mL | 25 µg/mL (≈ 90.2 µM) | 50 µg/mL (≈ 180 µM) | > 100 µg/mL | 25 µg/mL (≈ 90.2 µM) | CCn1cc(C(=O)O)c(=O)c2cc([N+](=O)[O-])c(C)nc21
24 | 2.5 µg/mL | 16.4 µM | 0.4 µg/mL (≈ 1.31 µM) | 6.3 µg/mL (≈ 20.6 µM) | 0.2 µg/mL (≈ 0.655 µM) | 3.1 µg/mL (≈ 10.2 µM) | 3.1 µg/mL (≈ 10.2 µM) | 3.1 µg/mL (≈ 10.2 µM) | CCn1cc(C(=O)O)c(=O)c2cc(F)c(N3CCCC3)nc21
25 | 18 µg/mL |  | 3.1 µg/mL (≈ 11.7 µM) | > 100 µg/mL | 12.5 µg/mL (≈ 47.3 µM) | 6.3 µg/mL (≈ 23.8 µM) | 100 µg/mL (≈ 378 µM) | 3.1 µg/mL (≈ 11.7 µM) | CCn1cc(C(=O)O)c(=O)c2cc(F)c(NC)cc21
